Calls of active or inactive are those of the source. The rule behind the calls is not given here.
Assays:
[1] = Drug uptake in pre-cannulated Sprague-Dawley rat prostate gland at 10 mg/kg administered via oral gavage after 24 hrs by LC-MS/MS analysis; type: ADME, organism-based; conditions: read-out: Drug uptake
Outline: (§1)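 After one 10 mg/kg oral gavage to SD rats (n = 4 per group), red blood cells, brain, lung, liver, kidney and prostate were harvested at 24 h. Drug levels were quantified by LC-MS/MS.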

[2] = Drug uptake in tumor of human PC3 cells xenografted in athymic NCr-nu/nu mouse at 3 mg/kg, qd administered via oral gavage measured 24 hrs post last dose by LC-MS/MS analysis; type: ADME, organism-based, Neoplasm, PC-3; conditions: read-out: Drug uptake
Outline: (§2)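 Tumors were harvested at the end of daily oral-gavage xenograft studies in nude mice bearing PC-3 tumors (3, 10 or 30 mg/kg). Drug accumulation in tumor was measured by LC-MS/MS and reported as mean ± SEM.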

[3] = system: PC-3; test: Antitumor activity against human PC3 cells xenografted in athymic NCr-nu/nu mouse assessed as tumor growth inhibition at 3 mg/kg, qd administered via oral gavage measured every 2 to 3 days; type: functional, organism-based
Outline: (§3)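 Nude mice with palpable subcutaneous PC-3 tumors (n = 9–11 per group) were dosed once daily by oral gavage. Study 1 used 3 or 10 mg/kg in 95:5 olive oil/EtOH vehicle; study 2 used 10 or 30 mg/kg in 95:5 PEG400/Tween80 vehicle. Tumor volume and body weight were measured periodically. Tumor growth was analysed by a repeated-measures linear mixed model with autoregressive covariance; weight change by one-way ANOVA with Sidak's test.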

[4] = Terminal half-life in pre-cannulated Sprague-Dawley rat at 2 mg/kg, iv after […] to 8 hrs by LC-MS/MS analysis; type: ADME, organism-based; conditions: in vivo, read-out: beta t1/2 (converted)
Outline: (§4)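 SD rats (n = 3–4 per group) received a single 2 mg/kg i.v. injection in PEG400/EtOH/Tween80/H2O (40:10:3:47). Plasma was sampled periodically and drug was quantified by LC-MS/MS. t1/2, Cl, Cmax and AUC were reported as mean ± SEM.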

[5] = Cmax in pre-cannulated Sprague-Dawley rat at 2 mg/kg, iv after […] to 8 hrs by LC-MS/MS analysis; type: ADME, organism-based; design: dose 2 mg/kg, route intravenous; conditions: in vivo; outline: as §4
[6] = Clearance in pre-cannulated Sprague-Dawley rat at 2 mg/kg, iv after […] to 8 hrs by LC-MS/MS analysis; type: ADME, organism-based; conditions: in vivo; outline: as §4
[7] = Drug uptake in tumor of human PC3 cells xenografted in athymic NCr-nu/nu mouse at 10 mg/kg, qd administered via oral gavage measured 24 hrs post last dose by LC-MS/MS analysis; type: ADME, organism-based, Neoplasm, PC-3; conditions: read-out: Drug uptake; outline: as §2
[8] = Drug uptake in pre-cannulated Sprague-Dawley rat brain at 10 mg/kg administered via oral gavage after 24 hrs by LC-MS/MS analysis; type: ADME, organism-based; conditions: read-out: Drug uptake; outline: as §1
[9] = Drug uptake in pre-cannulated Sprague-Dawley rat liver at 10 mg/kg administered via oral gavage after 24 hrs by LC-MS/MS analysis; type: ADME, organism-based; conditions: read-out: Drug uptake; outline: as §1
[10] = Oral bioavailability in pre-cannulated Sprague-Dawley rat at 10 mg/kg administered via gavage after 0.5 to 24 hrs by LC-MS/MS analysis; type: ADME, organism-based; conditions: in vivo
[11] = system: Plasma; test: Drug uptake in pre-cannulated Sprague-Dawley rat plasma at 10 mg/kg administered via oral gavage after 1 hr by LC-MS/MS analysis; type: ADME, organism-based; conditions: in vivo
Outline: (§5)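 A single 10 mg/kg oral gavage was given to SD rats (n = 4 per group). Vehicle was 90:10 olive oil/EtOH or 95:5 PEG400/Tween80, depending on the analog. Plasma was collected periodically and drug was measured by LC-MS/MS; data are mean ± SEM.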

[12] = Drug uptake in pre-cannulated Sprague-Dawley rat RBC at 10 mg/kg administered via oral gavage after 24 hrs by LC-MS/MS analysis; type: ADME, organism-based, Erythrocyte; conditions: red blood cells, read-out: Drug uptake; outline: as §1
[13] = Drug uptake in pre-cannulated Sprague-Dawley rat kidney at 10 mg/kg administered via oral gavage after 24 hrs by LC-MS/MS analysis; type: ADME, organism-based; conditions: read-out: Drug uptake; outline: as §1
[14] = system: Mus musculus; test: Toxicity in athymic NCr-nu/nu mouse xenografted with human PC3 cells assessed as change in body weight at 10 mg/kg administered via oral gavage measured every 2 to 3 days; type: organism-based, PC-3; conditions: in vivo; outline: as §3
[15] = Cytotoxicity against human PC3 cells assessed as reduction in cell viability after 24 hrs by WST-1 assay; type: functional, cell-based; conditions: PC-3, 24 h
Outline: (§6)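 Cells were exposed to compound for 24 h (n = 3–4), and viability was read as mitochondrial activity by WST-1. IC50 and IC90 were derived from concentration–response curves and reported as mean ± SEM.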

[16] = Tmax in pre-cannulated Sprague-Dawley rat at 10 mg/kg administered via oral gavage after 0.5 to 24 hrs by LC-MS/MS analysis; type: ADME, organism-based; conditions: in vivo; outline: as §5
[17] = system: PC-3; test: Antitumor activity against human PC3 cells xenografted in athymic NCr-nu/nu mouse assessed as tumor growth inhibition at 10 mg/kg, qd administered via oral gavage measured every 2 to 3 days; type: functional, organism-based; outline: as §3
[18] = Tmax in pre-cannulated Sprague-Dawley rat at 2 mg/kg, iv after […] to 8 hrs by LC-MS/MS analysis; type: ADME, organism-based; conditions: in vivo; outline: as §4
[19] = Cmax in pre-cannulated Sprague-Dawley rat at 10 mg/kg administered via oral gavage after 0.5 to 24 hrs by LC-MS/MS analysis; type: ADME, organism-based; design: dose 10 mg/kg, route oral; conditions: in vivo; outline: as §5
[20] = Terminal half-life in pre-cannulated Sprague-Dawley rat at 10 mg/kg administered via oral gavage after 0.5 to 24 hrs by LC-MS/MS analysis; type: ADME, organism-based; conditions: in vivo, read-out: beta t1/2 (converted); outline: as §5
[21] = system: LNCaP; test: Cytotoxicity against human LNCAP cells assessed as reduction in cell viability after 24 hrs by WST-1 assay; type: functional, cell-based; outline: as §6
[22] = Octanol-buffer partition co-efficient, log D of the compound at 100 uM at pH 7.4 by shake-flask method; type: physicochemical
[23] = AUC(0 to t) in pre-cannulated Sprague-Dawley rat at 10 mg/kg administered via oral gavage after 0.5 to 24 hrs by LC-MS/MS analysis; type: ADME, organism-based; design: time upper 24 hr, time lower 0.5 hr, dose 10 mg/kg, route oral; conditions: in vivo; outline: as §5
[24] = system: Mus musculus; test: Toxicity in athymic NCr-nu/nu mouse xenografted with human PC3 cells assessed as change in body weight at 3 mg/kg administered via oral gavage measured every 2 to 3 days; type: organism-based, PC-3; conditions: in vivo; outline: as §3
[25] = Drug uptake in pre-cannulated Sprague-Dawley rat lung at 10 mg/kg administered via oral gavage after 24 hrs by LC-MS/MS analysis; type: ADME, organism-based; conditions: read-out: Drug uptake; outline: as §1
[26] = AUC(0 to t) in pre-cannulated Sprague-Dawley rat at 2 mg/kg, iv after […] to 8 hrs by LC-MS/MS analysis; type: ADME, organism-based; design: time upper 8 hr, dose 2 mg/kg, route intravenous; conditions: in vivo; outline: as §4
[27] = system: Mus musculus; test: Toxicity in athymic NCr-nu/nu mouse xenografted with human PC3 cells assessed as change in body weight at 30 mg/kg administered via oral gavage measured every 2 to 3 days; type: organism-based, PC-3; conditions: in vivo; outline: as §3
[28] = system: Plasma; test: Drug uptake in pre-cannulated Sprague-Dawley rat plasma at 10 mg/kg administered via oral gavage after 2 hrs by LC-MS/MS analysis; type: ADME, organism-based; conditions: in vivo; outline: as §5
[29] = Drug uptake in tumor of human PC3 cells xenografted in athymic NCr-nu/nu mouse at 30 mg/kg, qd administered via oral gavage measured 24 hrs post last dose by LC-MS/MS analysis; type: ADME, organism-based, Neoplasm, PC-3; conditions: read-out: Drug uptake; outline: as §2
[30] = Lipophilicity, log P of the compound; type: physicochemical; conditions: octanol/water

| Structure (SMILES) | concentration at 24 h [1] [µM] | half-life [4] [h] | Cmax [5] [µM] | clearance [6] [mL/min/kg] | concentration at 24 h [7] [µM] | concentration at 24 h [8] [µM] | concentration at 24 h [9] [µM] | bioavailability [10] [%] | concentration at 24 h [12] [µM] | concentration at 24 h [13] [µM] | Activity [14] | IC50 [15] [µM] | IC90 [15] [µM] | Tmax [16] [h] | TGI [17] | Tmax [18] [min] | Cmax [19] [µM] | half-life [20] [h] | IC50 [21] [µM] | IC90 [21] [µM] | further results |
| --- | --- | --- | --- | --- | --- | --- | --- | --- | --- | --- | --- | --- | --- | --- | --- | --- | --- | --- | --- | --- | --- |
| C[C@H](N)[C@@H](O)C[C@@H](O)CCCCCCCCCCCCC(F)(F)F | 3.46 | 1.3 | 1.68 | 136 | 25.3 | 6.01 | 1.94 | 68 | 0.153 | 4.74 | 11.6% | 21.4 | 24.4 | 12 | inactive | 4.8 | 0.193 | 5.5 | 11.3 | 19.2 | concentration at 24 h [2]: 3.23 µM; TGI [3]: inactive; Drug uptake [11]: Not Active; logD at 100 µM [22]: 3.24; AUC(0-t) [23]: 2.34 µM·h; Activity [24]: Non-toxic; concentration at 24 h [25]: 18.7 µM; AUC(0-t) [26]: 0.688 µM·h |
| CCCCCCCCCCCCC(F)(F)[C@H](O)C[C@H](O)[C@H](C)N | 6.94 | 5.7 | 4.4 | 34 | 23.6 | 16.1 | 9.29 | 10 | 0.936 | 14.8 | Non-toxic | 11.7 | 15.3 | 8 | Active | 4.8 | 0.119 | 9.9 | 13.4 | 16.7 | Activity [27]: Non-toxic; Drug uptake [28]: Not Active; logD at 100 µM [22]: 1.73; AUC(0-t) [23]: 1.47 µM·h; concentration at 24 h [29]: 62 µM; concentration at 24 h [25]: 44.5 µM; AUC(0-t) [26]: 2.91 µM·h |
| CCCCCCCCCCCCC[C@H](O)C[C@H](O)[C@H](C)N [ENIGMOL] | 0.766 | 4 | 2.45 | 76.2 | 1.6 | 3.25 | 1.06 | 11 | 0.041 | 1.35 | Non-toxic | 12.1 | 14 | 8 | Active | 4.8 | 0.0846 | 8.3 | 11.7 | 19.6 | concentration at 24 h [2]: 1.05 µM; TGI [3]: inactive; Drug uptake [11]: Not Active; logD at 100 µM [22]: 3.5; AUC(0-t) [23]: 0.832 µM·h; Activity [24]: Non-toxic; concentration at 24 h [25]: 5.34 µM; AUC(0-t) [26]: 1.45 µM·h |
| OC(F)(F)CF |  |  |  |  |  |  |  |  |  |  |  |  |  |  |  |  |  |  |  |  | logP [30]: 0.36 |
| CCCCCC(O)C(F)(F)F (stereo not given) |  |  |  |  |  |  |  |  |  |  |  |  |  |  |  |  |  |  |  |  | logP [30]: 1.14 |
